Measured values: ChEMBL document CHEMBL4392862, “Antioxidant, anti-tyrosinase and anti-melanogenic effects of (E)-2,3-diphenylacrylic acid derivatives” (Bioorg Med Chem, 2019)

Assays:
[1] = system: B16-F10; assay: Cytotoxicity against mouse B16F10 cells assessed as reduction in cell viability at 5 to 10 uM incubated for 24 hrs by WST8 assay; type: cell-based; conditions: b16-f10, 24 h
Method in brief: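 B16F10 cells seeded at 5x10^4 per well in DMEM with 10% FBS and penicillin/streptomycin, 37 °C, 5% CO2, and grown 24 h. Exposed to 0, 5, 10 or 25 µM for 24 h. WST-8 reagent added for 1 h, OD read at 450 nm. Viability expressed as % of untreated cells. Three repeats.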

[2] = target: T1, Tyrosinase (Mus musculus) (UniProt P11344); assay: Inhibition of tyrosinase in alpha-MSH-stimulated mouse B16F10 cells incubated for 24 hrs relative to untreated control
T1 sequence (whole entry): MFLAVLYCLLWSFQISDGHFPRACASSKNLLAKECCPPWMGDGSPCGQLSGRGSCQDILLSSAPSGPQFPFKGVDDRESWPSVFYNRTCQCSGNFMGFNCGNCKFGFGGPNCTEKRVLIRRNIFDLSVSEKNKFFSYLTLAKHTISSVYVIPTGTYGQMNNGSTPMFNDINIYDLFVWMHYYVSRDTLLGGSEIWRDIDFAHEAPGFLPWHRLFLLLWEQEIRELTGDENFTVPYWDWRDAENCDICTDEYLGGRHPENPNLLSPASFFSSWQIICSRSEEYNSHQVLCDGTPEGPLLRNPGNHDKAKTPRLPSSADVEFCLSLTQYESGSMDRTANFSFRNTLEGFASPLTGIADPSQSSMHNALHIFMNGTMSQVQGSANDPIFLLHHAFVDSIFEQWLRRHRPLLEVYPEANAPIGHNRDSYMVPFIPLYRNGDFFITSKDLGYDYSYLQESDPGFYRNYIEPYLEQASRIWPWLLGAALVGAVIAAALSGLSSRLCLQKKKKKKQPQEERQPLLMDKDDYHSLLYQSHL
Method in brief: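 B16F10 cells seeded at 5x10^4 per well and grown 24 h at 37 °C, 5% CO2. […] Cells PBS-washed, lysed in PMSF/Triton X-100 buffer, frozen at −80 °C, spun 12,000 rpm 4 °C. Supernatant incubated with L-dopa 30 min at 37 °C, OD read at 500 nm. Triplicate.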

[3] = Antioxidant activity assessed as DPPH radical scavenging activity at 1 mM after 30 mins under dark condition relative to untreated control; type: functional
Method in brief: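 Test compounds dissolved in DMSO, mixed 1:9 (v/v) with 0.2 mM DPPH in methanol to a tested level of 1 mM. Incubated 30 min in the dark. Absorbance read at 517 nm. Scavenging % = (Ac−As)×100/Ac against untreated control. L-ascorbic acid used as positive control. Triplicate.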

[4] = target: T1, Tyrosinase (Mus musculus); conditions: 400 uM

SMILES | inhibition [3] | further results
O=C(O)/C(=C/c1ccc(O)cc1O)c1ccccc1 | 52.1% | Activity [1]: Non-Toxic; inhibition [2]: Dose-dependent effect
CCOc1cc(/C=C(/C(=O)O)c2ccccc2)ccc1O | 43.6% | –
COc1cc(/C=C(/C(=O)O)c2ccccc2)cc(OC)c1O | 85% | –
O=C(O)/C(=C/c1cc(Br)c(O)c(Br)c1)c1ccccc1 | 23.9% | –
O=C(O)/C(=C/c1ccc(O)cc1)c1ccccc1 | 6.04% | –
Cc1cc(/C=C(/C(=O)O)c2ccccc2)ccc1O | 78.1% | –
COc1ccc(/C=C(/C(=O)O)c2ccccc2)cc1 | 5.68% | –
O=C1O[C@H]([C@@H](O)CO)C(O)=C1O | 84.6% | –
O=C(O)/C(=C/c1ccc(O)c(Br)c1)c1ccccc1 | 19.4% | –
O=C(O)/C(=C/c1cccc(O)c1)c1ccccc1 | 12.4% | –
O=C(O)/C(=C/c1ccccc1O)c1ccccc1 | 4.43% | –
OC[C@H]1O[C@@H](Oc2ccc(O)cc2)[C@H](O)[C@@H](O)[C@@H]1O | – | inhibition [4]: 42.6%
COc1ccc(/C=C(/C(=O)O)c2ccccc2)cc1OC | 10.2% | –
COc1ccc(/C=C(/C(=O)O)c2ccccc2)cc1O | 24% | –
O=C(O)/C(=C/c1ccc(O)c(O)c1)c1ccccc1 | 83.7% | –
COc1cc(/C=C(/C(=O)O)c2ccccc2)ccc1O | 81.6% | –
O=C(O)/C(=C\c1cc(Br)c(O)c(Br)c1)c1ccccc1 | 11.6% | –
